Experimental data published in ChEMBL document CHEMBL1127081, “Synthesis of 2,4-disubstituted thiazoles and selenazoles as potential antifilarial and antitumor agents. 2. 2-Arylamido and 2-alkylamido derivatives of 2-amino-4-(isothiocyanatomethyl)thiazole and 2-amino-4-(isothiocyanatomethyl)selenazole” (J Med Chem, 1993).
Activity calls are given as the source filed them. The calls are words filed in the database; no cut-off is given here.

Legend:
[1] = test system: Acanthocheilonema viteae; assay: Antifilarial activity against adult worm of A. viteae in jirds at 100 mg/kg x 5 days administered subcutaneously; No activity; type: functional, organism-based; design: dose 100 mg/kg
[2] = test system: L1210; assay: Compound was tested in vitro for antiproliferative activity against L1210 leukemic cells; type: functional, cell-based; details: Mus musculus
Outline: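 Mouse L1210 leukemia cells grown in static suspension culture at 38 °C in Fischer's medium. Cells were exposed continuously to a range of concentrations for 3 days. Growth rate = control doubling time / treated doubling time, as % of control; the final rate was used if growth slowed. IC50 = concentration reducing growth rate to 50% of control.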

[3] = test system: Brugia pahangi; assay: Compound tested for anti-filarial activity against adult worm of Brugia pahangi in jirds at 100 mg/kg x 5 days administered subcutaneously; No activity; type: functional, organism-based; design: dose 100 mg/kg
[4] = test system: L1210; assay: Screen growth rate of L1210 leukemic cells in the presence of compound at 100 uM expressed as percent of control; type: functional, Mus musculus
Outline: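 L1210 cells grown in static suspension at 38 °C in Fischer's medium with continuous 100 μM compound for 3 days. Growth rate = ratio of control to treated population doubling time, expressed as % of control; if growth slowed, the final rate over the 3-day period was used.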

[5] = test system: L1210; assay: Compound was tested in vitro for antiproliferative activity against L1210 leukemic cells; No significant inhibition; type: functional, cell-based, Mus musculus
[6] = molecular target: GMP synthase [glutamine-hydrolyzing] (Mus musculus, UniProt Q3THK7); assay: In vitro inhibitory activity against partially purified GMP synthetase in L1210 cells
Chain of GMP synthase [glutamine-hydrolyzing] (Q3THK7 whole entry): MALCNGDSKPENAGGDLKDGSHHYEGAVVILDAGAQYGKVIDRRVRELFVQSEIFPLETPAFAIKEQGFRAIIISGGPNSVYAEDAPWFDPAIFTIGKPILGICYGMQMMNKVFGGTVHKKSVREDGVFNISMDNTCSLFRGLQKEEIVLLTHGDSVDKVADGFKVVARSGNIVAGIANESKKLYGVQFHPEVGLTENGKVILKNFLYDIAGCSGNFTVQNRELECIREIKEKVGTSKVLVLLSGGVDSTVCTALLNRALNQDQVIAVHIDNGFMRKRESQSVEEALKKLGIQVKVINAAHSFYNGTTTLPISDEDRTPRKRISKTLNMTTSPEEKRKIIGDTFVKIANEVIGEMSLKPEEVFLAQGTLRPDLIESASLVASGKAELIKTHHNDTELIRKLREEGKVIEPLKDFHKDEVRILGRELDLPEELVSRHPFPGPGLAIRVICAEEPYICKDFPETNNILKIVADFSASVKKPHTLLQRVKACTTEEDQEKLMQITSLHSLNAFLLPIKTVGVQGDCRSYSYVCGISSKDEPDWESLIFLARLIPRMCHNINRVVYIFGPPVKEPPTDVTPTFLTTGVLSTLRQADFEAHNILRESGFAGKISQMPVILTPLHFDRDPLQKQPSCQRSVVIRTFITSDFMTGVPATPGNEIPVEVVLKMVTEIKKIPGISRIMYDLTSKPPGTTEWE

Row | IC50 [2] [µM] | IC50 [6] [µM] | Compound | Activity [1] | Activity [3] | GR [4] [%] | IC50 [5]
1 | – | – | O=C(Nc1nc(CN=C=S)cs1)C(F)(F)F | inactive | inactive | 20 | –
2 | 0.44 | – | COc1ccc(C(=O)Nc2nc(CN=C=S)cs2)cc1 | inactive | inactive | 0 | –
3 | 4.3 | – | CC(C)(C)C(=O)Nc1nc(CN=C=S)cs1 | inactive | inactive | 28 | –
4 | – | – | O=C(Nc1nc(CCl)cs1)c1ccccc1 | inactive | inactive | 100 | Not Active
5 | 0.5 | – | O=C(Nc1nc(CN=C=S)cs1)c1ccc(C(F)(F)F)cc1 | inactive | inactive | 0 | –
6 | 8.2 | – | CC(C)C(=O)Nc1nc(CN=C=S)cs1 | inactive | inactive | 0 | –
7 | 0.82 | – | O=C(Nc1nc(CN=C=S)cs1)c1ccc(Cl)c(Cl)c1 | inactive | inactive | 0 | –
8 | 6.8 | – | CCC(=O)Nc1nc(CN=C=S)cs1 | inactive | inactive | 0 | –
9 | > 100 | – | CC(C)(C)c1ccc(C(=O)Nc2nc(CN=C=S)cs2)cc1 | inactive | inactive | 72 | –
10 | – | – | O=C(Nc1nc(CCl)c[se]1)c1ccccc1 | inactive | inactive | 101 | Not Active
11 | 5.2 | – | CC(=O)Nc1nc(CN=C=S)cs1 | inactive | inactive | 1 | –
12 | – | – | COC(=O)Nc1nc(CN=C=S)cs1 | inactive | inactive | – | –
13 | 0.48 | – | Cc1ccc(C(=O)Nc2nc(CN=C=S)cs2)cc1 | inactive | inactive | 25 | –
14 | 0.22 | – | O=C(Nc1nc(CN=C=S)cs1)c1ccc(Cl)cc1 | inactive | inactive | 0 | –
15 | 0.2 | 0.35 | O=C(Nc1nc(CN=C=S)cs1)c1ccccc1 | inactive | inactive | 0 | –
16 | 1.1 | – | O=C(Nc1nc(CN=C=S)cs1)c1ccc(F)cc1 | inactive | inactive | 0 | –

Row | Compound | IC50 [2] [µM] | IC50 [6] [µM] | Activity [1] | Activity [3] | GR [4] [%] | IC50 [5]
17 | Nc1nc(CN=C=S)c[se]1 | 21 | – | inactive | inactive | 0 | –
18 | CC(=O)Nc1nc(CN=C=S)c[se]1 | 30 | – | inactive | inactive | 14 | –
19 | CC(C)C(=O)Nc1nc(CN=C=S)c[se]1 | 28 | – | inactive | inactive | 0 | –
20 | CC(=O)Nc1nc(CCl)cs1 | > 100 | – | inactive | inactive | 75 | –
21 | CCC(=O)Nc1nc(CN=C=S)c[se]1 | 3.5 | – | inactive | inactive | 0 | –
22 | Nc1nc(CN=C=S)cs1 | 26 | – | inactive | inactive | 0 | –
23 | CC(=O)Nc1nc(CCl)c[se]1 | > 100 | – | inactive | inactive | 65 | –
24 | O=C(Nc1nc(CN=C=S)c[se]1)c1ccccc1 | 0.9 | – | inactive | inactive | 13 | –
25 | CC(C)(C)C(=O)Nc1nc(CN=C=S)c[se]1 | 18 | – | inactive | inactive | 0 | –
